Measurements as given in ChEMBL document CHEMBL4011643, “Triaryl Benzimidazoles as a New Class of Antibacterial Agents against Resistant Pathogenic Microorganisms” (J Med Chem, 2017).

Assays:
Staphylococcus aureus [1] = assay: Bactericidal activity against methicillin-resistant Staphylococcus aureus EMRSA-15 assessed as time required to kill bacteria by >6 log10CFU/ml at 4 times MIC by Miles Misra dilution method; format: functional
Method in brief: (§1)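 Flasks of TSB inoculated at ~10^6 cfu/mL, compound added at 4 × MIC, shaken at 200 rpm and 37 °C. Samples taken at 1, 2, 4, 6 and 24 h and plated by Miles Misra dilution for CFU/mL. Bactericidal means a loss of >3 log CFU/mL. Three independent repeats, error bars SD.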

Staphylococcus aureus [2] = assay: Antibacterial activity against methicillin-sensitive Staphylococcus aureus ATCC 9144 after 20 hrs by broth microdilution method; format: functional; conditions: ATCC 9144, 20 h
Method in brief: (§2)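 Broth microdilution in Tryptic Soy Broth, done in triplicate. Growth was read as OD600 after 20 h. MIC is the lowest drug concentration giving OD600 below 0.1.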

Enterococcus faecalis [3] = assay: Bactericidal activity against vancomycin-resistant Enterococcus faecalis NCTC 12201 assessed as time required to kill bacteria by <3 log10CFU/ml at 4 times MIC by Miles Misra dilution method; format: functional; method in brief: as §1
Enterococcus faecalis [4] = assay: Antibacterial activity against vancomycin-resistant Enterococcus faecalis NCTC 12201 after 20 hrs by broth microdilution method; format: functional; conditions: NCTC 12201, 20 h
Method in brief: (§3)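 Broth microdilution in Tryptic Soy Broth; growth read as OD600 after 20 h. MIC taken as the lowest drug concentration giving OD600 below 0.1. Run in triplicate.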

Staphylococcus aureus [5] = assay: Bactericidal activity against methicillin-resistant Staphylococcus aureus EMRSA-15 assessed as time required to kill bacteria by 3 log10CFU/ml at 4 times MIC by Miles Misra dilution method; format: functional; method in brief: as §1
Enterococcus faecalis [6] = assay: Antibacterial activity against vancomycin-sensitive Enterococcus faecalis NCTC 775 after 20 hrs by broth microdilution method; format: functional; conditions: NCTC 775, 20 h; method in brief: as §2
Staphylococcus aureus [7] = assay: Antibacterial activity against methicillin-resistant Staphylococcus aureus MRSA252 after 20 hrs by broth microdilution method; format: functional; conditions: MRSA252, 20 h; method in brief: as §3
Staphylococcus aureus [8] = assay: Antibacterial activity against methicillin-resistant Staphylococcus aureus EMRSA-15 after 20 hrs by broth microdilution method; format: functional; conditions: EMRSA-15, 20 h; method in brief: as §3
Enterococcus faecium = assay: Antibacterial activity against vancomycin-resistant Enterococcus faecium NCTC 12204 after 20 hrs by broth microdilution method; format: functional; conditions: NCTC 12204, 20 h; method in brief: as §3
Staphylococcus aureus [9] = assay: Inhibition of Staphylococcus aureus DNA gyrase assessed as reduction in pNO1 supercoiling at 0.5 ug/mL by fluorescent dye-based assay
Method in brief: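 Supercoiling plate assay run per the kit instructions. S. aureus gyrase was incubated with compound and plasmid pNO1. Negatively supercoiled plasmid was captured by a triplex-forming oligonucleotide, stained with a fluorescent dye and read by fluorescence (excitation 485 nm). Percent inhibition was reported.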

Question: Which results are given for `C[C@H]1COc2c(N3CCN(C)CC3)c(F)cc3c(=O)c(C(=O)O)cn1c23.C[C@H]1COc2c(N3CCN(C)CC3)c(F)cc3c(=O)c(C(=O)O)cn1c23.O` [LEVOFLOXACIN]?
Answer: Time (Staphylococcus aureus [1]): 24 h; MIC (Staphylococcus aureus [2]): 0.12 µg/mL; Time (Enterococcus faecalis [3]): 24 h; MIC (Enterococcus faecalis [4]): 1 µg/mL; Time (Staphylococcus aureus [5]): 6 h; MIC (Enterococcus faecalis [6]): 1 µg/mL; MIC (Staphylococcus aureus [7]): 8 µg/mL; MIC (Staphylococcus aureus [8]): 8 µg/mL; MIC (Enterococcus faecium): 0.5 µg/mL; inhibition (Staphylococcus aureus [9]): 57.9%
